Assay results: ChEMBL document CHEMBL1795318, “Development of tetrahydroisoquinoline-based hydroxamic acid derivatives: potent histone deacetylase inhibitors with marked in vitro and in vivo antitumor activities” (J Med Chem, 2011)
Activity calls are given as the source filed them. The rule behind the calls is not given here.

How the values were obtained:
MDA-MB-231 [1] = assay: Antitumor activity against human MDA-MB-231 cells xenografted in athymic nude mouse assessed as tumor growth inhibition at 90 mg/kg, ip qd for 21 days; assay type: functional; conditions: route intraperitoneal
Histone deacetylase 8 = target: T1, Histone deacetylase 8 (Homo sapiens, UniProt Q9BY41); assay: Inhibition of HDAC8 after 30 mins by fluorescence microplate reader
T1 sequence (Q9BY41 whole entry): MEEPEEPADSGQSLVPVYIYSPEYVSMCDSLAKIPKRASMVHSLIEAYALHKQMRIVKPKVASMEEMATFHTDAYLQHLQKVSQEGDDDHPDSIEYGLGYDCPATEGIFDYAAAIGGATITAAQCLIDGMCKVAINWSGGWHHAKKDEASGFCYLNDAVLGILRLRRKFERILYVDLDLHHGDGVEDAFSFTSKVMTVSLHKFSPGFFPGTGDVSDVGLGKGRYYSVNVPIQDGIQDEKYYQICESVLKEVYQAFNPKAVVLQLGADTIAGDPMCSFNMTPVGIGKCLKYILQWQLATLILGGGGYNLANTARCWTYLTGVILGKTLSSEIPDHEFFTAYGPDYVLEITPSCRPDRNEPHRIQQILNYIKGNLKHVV
Method in brief: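 HDAC8 mixed with compound at various concentrations, fluorogenic substrate added, 37 °C for 30 min; stopped with developer containing trypsin and TSA. Fluorescence read after 20 min (ex 390/em 460 nm); inhibition relative to control wells, IC50 by regression of concentration/inhibition data; mean ± SD of at least three determinations.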

MDA-MB-231 [2] = assay: Cell cycle arrest in human MDA-MB-231 cells assessed as accumulation at G2 phase at 2 to 5 uM after 48 hrs by flow cytometry analysis; assay type: functional, cell-based
[3] = target: T2, Protein deacetylase HDAC6 (Homo sapiens, UniProt Q9UBN7); assay: Inhibition of HDAC6 in human HeLa cell nuclear extract after 30 mins by fluorescence microplate reader
T2 sequence (Q9UBN7 whole entry): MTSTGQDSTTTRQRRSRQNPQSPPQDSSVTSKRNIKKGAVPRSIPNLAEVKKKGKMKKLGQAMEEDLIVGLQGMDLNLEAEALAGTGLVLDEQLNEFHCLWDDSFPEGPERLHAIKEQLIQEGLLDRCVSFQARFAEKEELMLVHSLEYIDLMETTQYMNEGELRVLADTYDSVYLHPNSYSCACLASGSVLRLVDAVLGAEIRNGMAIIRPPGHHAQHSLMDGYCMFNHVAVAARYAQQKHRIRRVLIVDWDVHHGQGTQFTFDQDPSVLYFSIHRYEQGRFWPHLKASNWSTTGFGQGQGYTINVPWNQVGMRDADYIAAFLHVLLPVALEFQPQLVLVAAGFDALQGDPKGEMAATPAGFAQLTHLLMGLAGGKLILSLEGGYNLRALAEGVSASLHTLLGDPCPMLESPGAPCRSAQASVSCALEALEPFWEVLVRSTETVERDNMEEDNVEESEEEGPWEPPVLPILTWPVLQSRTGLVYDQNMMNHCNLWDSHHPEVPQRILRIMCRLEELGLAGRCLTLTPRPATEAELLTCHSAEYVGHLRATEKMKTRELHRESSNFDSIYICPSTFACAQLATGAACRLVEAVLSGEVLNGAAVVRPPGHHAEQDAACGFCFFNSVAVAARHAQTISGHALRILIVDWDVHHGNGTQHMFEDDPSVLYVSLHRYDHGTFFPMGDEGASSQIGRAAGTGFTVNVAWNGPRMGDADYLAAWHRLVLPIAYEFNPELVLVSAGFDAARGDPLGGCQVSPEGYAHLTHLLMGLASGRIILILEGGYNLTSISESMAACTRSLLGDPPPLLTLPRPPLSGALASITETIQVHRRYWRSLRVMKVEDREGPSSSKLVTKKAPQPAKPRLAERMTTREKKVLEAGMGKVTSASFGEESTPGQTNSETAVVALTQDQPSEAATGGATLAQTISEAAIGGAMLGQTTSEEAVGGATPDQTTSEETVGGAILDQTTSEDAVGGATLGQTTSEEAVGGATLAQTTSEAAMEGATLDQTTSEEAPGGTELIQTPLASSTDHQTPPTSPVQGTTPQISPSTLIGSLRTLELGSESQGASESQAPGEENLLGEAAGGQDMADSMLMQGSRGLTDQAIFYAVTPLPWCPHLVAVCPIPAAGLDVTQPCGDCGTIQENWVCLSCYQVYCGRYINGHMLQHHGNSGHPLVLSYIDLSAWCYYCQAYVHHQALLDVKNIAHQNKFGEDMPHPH

Mus musculus [4] = assay: Toxicity in human MDA-MB-231 cells xenografted athymic nude mouse assessed as change in body weight at 90 mg/kg, ip qd for 21 days; assay type: organism-based; parameters: dose 90 mg/kg, route intraperitoneal; conditions: in vivo, 504 h
MDA-MB-231 [5] = assay: Antitumor activity against human MDA-MB-231 cells xenografted in athymic nude mouse assessed as tumor growth delay at 90 mg/kg, ip qd for 21 days; assay type: functional, organism-based; parameters: dose 90 mg/kg
A549 = assay: Cytotoxicity against human A549 cells after 48 hrs by MTT assay; assay type: functional, cell-based; conditions: A549, 48 h
Method in brief: (§1)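 Cells kept in RPMI1640 with 10% FBS, 37 °C, 5% CO₂; seeded day before dosing, grown ≥4 h, treated with a concentration series for 48 h. MTT 0.5% solution added, 4 h further; formazan dissolved in DMSO 15 min, absorbance at 570 nm. Mean of three experiments.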

MDA-MB-231 [6] = assay: Cell cycle arrest in human MDA-MB-231 cells assessed as accumulation at G1 phase at 0.5 uM after 48 hrs by flow cytometry analysis; assay type: functional, cell-based
MDA-MB-231 [7] = assay: Cytotoxicity against human MDA-MB-231 cells after 48 hrs by MTT assay; assay type: functional, cell-based; conditions: MDA-MB-231, 48 h
Histone deacetylase = assay: Inhibition of HDAC in human HeLa cell nuclear extract after 30 mins by fluorescence microplate reader; assay type: protein assay
NB-4 = assay: Cytotoxicity against human NB4 cells after 48 hrs by MTT assay; assay type: functional, cell-based; conditions: NB-4, 48 h
HL-60 = assay: Cytotoxicity against human HL60 cells after 48 hrs by MTT assay; assay type: functional, cell-based; conditions: HL-60, 48 h
Mus musculus [8] = assay: Toxicity in human MDA-MB-231 cells xenografted athymic nude mouse assessed as signs of toxicity at 90 mg/kg, ip qd for 21 days; assay type: organism-based; parameters: dose 90 mg/kg, route intraperitoneal; conditions: in vivo, 504 h
[9] = Cytotoxicity against human ES2 cells after 48 hrs by MTT assay; assay type: functional, cell-based; conditions: ES-2, 48 h
K562 = assay: Cytotoxicity against human K562 cells after 48 hrs by MTT assay; assay type: functional, cell-based; conditions: K562, 48 h
[10] = Cytotoxicity against human fibroblasts after 48 hrs by MTT assay; assay type: cell-based; conditions: fibroblast; method in brief: as §1
HeLa = assay: Cytotoxicity against human HeLa cells after 48 hrs by MTT assay; assay type: functional, cell-based

With `CC[C@H](C)[C@H](NC(=O)OC(C)(C)C)C(=O)N1Cc2cc(OCC(=O)NO)ccc2C[C@H]1C(=O)Nc1ccc(OC)cc1` the T/C (MDA-MB-231 [1]) was 63%, the IC50 (Histone deacetylase 8) was 139 nM and the Activity (MDA-MB-231 [2]) was “Active”. For the same molecule, the IC50 [3] was 47 nM, the Activity (Mus musculus [4]) was “Non-toxic” and the Activity (MDA-MB-231 [5]) was “Active”. The IC50 (A549) was 940 nM, the Activity (MDA-MB-231 [6]) was “Active” and the IC50 (MDA-MB-231 [7]) was 790 nM. The IC50 (Histone deacetylase) was 58 nM, the IC50 (NB-4) was 1500 nM and the IC50 (HL-60) was 47600 nM. For the same molecule, the Activity (Mus musculus [8]) was “Non-toxic”, the IC50 [9] was 5000 nM and the IC50 (K562) was 1470 nM. The Activity [10] was “Toxic” and the IC50 (HeLa) was 37100 nM.
In the case of `O=C(CCCCCCC(=O)Nc1ccccc1)NO` [VORINOSTAT], the Activity (Mus musculus [4]) is reported as “Non-toxic”, the Activity (MDA-MB-231 [5]) is reported as “Active” and the IC50 (A549) is reported as 740 nM. The Activity (Mus musculus [8]) was “Non-toxic”.
